Experimental data as given in ChEMBL document CHEMBL4229333, “Effects of rigidity on the selectivity of protein kinase inhibitors” (Eur J Med Chem, 2018).

Tests used:
[1] = target: G protein-coupled receptor kinase 6 (Homo sapiens) (UniProt P43250); experiment: Inhibition of GRK6 (unknown origin) at 1 uM by mobility shift microfluidics platform based assay relative to control
[2] = target: Cyclin-dependent kinase 5/CDK5 activator 1 (Homo sapiens) (UniProt Q00535+Q15078); experiment: Inhibition of CDK5-p25 (unknown origin) at 1 uM by mobility shift microfluidics platform based assay relative to control; format: protein-complex assay
[3] = target: MAP/microtubule affinity-regulating kinase 3 (Homo sapiens) (UniProt P27448); experiment: Inhibition of MARK3 (unknown origin) at 1 uM by mobility shift microfluidics platform based assay relative to control
[4] = target: Tyrosine-protein kinase Yes (Homo sapiens) (UniProt P07947); experiment: Inhibition of YES (unknown origin) at 1 uM by mobility shift microfluidics platform based assay relative to control
[5] = target: Macrophage colony-stimulating factor 1 receptor (Homo sapiens) (UniProt P07333); experiment: Inhibition of FMS (unknown origin) at 1 uM by mobility shift microfluidics platform based assay relative to control
[6] = target: Dual specificity tyrosine-phosphorylation-regulated kinase 1B (Homo sapiens) (UniProt Q9Y463); experiment: Inhibition of DYRK1B (unknown origin) at 1 uM by mobility shift microfluidics platform based assay relative to control
[7] = target: Protein kinase C beta type (Homo sapiens) (UniProt P05771); experiment: Inhibition of PKC-beta2 (unknown origin) at 1 uM by mobility shift microfluidics platform based assay relative to control
[8] = target: Vascular endothelial growth factor receptor 1 (Homo sapiens) (UniProt P17948); experiment: Inhibition of FLT1 (unknown origin) at 1 uM by mobility shift microfluidics platform based assay relative to control
Sequence of Vascular endothelial growth factor receptor 1 (Homo sapiens) (P17948 whole entry): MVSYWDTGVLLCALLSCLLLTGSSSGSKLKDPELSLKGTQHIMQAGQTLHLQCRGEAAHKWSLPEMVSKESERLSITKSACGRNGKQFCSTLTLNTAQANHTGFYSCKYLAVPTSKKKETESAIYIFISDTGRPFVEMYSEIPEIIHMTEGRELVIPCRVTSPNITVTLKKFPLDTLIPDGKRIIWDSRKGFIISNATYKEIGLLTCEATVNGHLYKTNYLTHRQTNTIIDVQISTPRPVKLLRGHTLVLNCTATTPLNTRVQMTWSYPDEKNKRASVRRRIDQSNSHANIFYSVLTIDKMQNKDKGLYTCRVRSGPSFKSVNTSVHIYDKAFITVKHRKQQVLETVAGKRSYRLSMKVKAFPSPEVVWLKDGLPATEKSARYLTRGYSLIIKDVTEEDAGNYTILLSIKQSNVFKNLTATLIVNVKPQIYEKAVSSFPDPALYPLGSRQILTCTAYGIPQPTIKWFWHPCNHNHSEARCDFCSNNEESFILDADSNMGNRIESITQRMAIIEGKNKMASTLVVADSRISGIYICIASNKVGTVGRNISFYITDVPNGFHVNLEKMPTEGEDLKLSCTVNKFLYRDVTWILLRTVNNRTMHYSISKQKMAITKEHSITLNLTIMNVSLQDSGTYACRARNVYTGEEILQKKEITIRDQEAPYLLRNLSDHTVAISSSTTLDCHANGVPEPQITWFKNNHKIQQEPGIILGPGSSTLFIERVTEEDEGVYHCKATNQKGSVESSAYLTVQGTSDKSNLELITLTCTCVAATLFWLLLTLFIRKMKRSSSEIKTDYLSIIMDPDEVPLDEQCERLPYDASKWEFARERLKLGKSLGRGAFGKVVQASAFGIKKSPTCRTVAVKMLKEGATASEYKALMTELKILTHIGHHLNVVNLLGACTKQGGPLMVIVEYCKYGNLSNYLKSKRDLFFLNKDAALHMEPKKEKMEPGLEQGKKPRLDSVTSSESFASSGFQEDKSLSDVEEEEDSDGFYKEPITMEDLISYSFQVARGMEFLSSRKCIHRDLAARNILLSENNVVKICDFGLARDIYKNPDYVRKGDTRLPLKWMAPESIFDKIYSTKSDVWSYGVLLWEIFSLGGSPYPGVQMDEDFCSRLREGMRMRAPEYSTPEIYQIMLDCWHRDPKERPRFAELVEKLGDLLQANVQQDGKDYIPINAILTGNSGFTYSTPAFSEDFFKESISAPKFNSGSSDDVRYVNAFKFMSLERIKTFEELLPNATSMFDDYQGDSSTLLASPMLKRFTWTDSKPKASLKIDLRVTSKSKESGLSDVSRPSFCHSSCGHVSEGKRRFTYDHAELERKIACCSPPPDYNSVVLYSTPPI

[9] = target: AMPK alpha2/beta1/gamma1 (Homo sapiens) (UniProt P54646+P54619+Q9Y478); experiment: Inhibition of AMP-A2B1G1 (unknown origin) at 1 uM by mobility shift microfluidics platform based assay relative to control; format: protein-complex assay
[10] = target: cGMP-dependent protein kinase 1 (Homo sapiens) (UniProt Q13976); experiment: Inhibition of PRKG1 (unknown origin) at 1 uM by mobility shift microfluidics platform based assay relative to control
[11] = target: NT-3 growth factor receptor (Homo sapiens) (UniProt Q16288); experiment: Inhibition of TRKC (unknown origin) at 1 uM by mobility shift microfluidics platform based assay relative to control
[12] = target: Death-associated protein kinase 1 (Homo sapiens) (UniProt P53355); experiment: Inhibition of DAPK1 (unknown origin) at 1 uM by mobility shift microfluidics platform based assay relative to control
[13] = target: Serine/threonine-protein kinase B-raf (Homo sapiens) (UniProt P15056); experiment: Inhibition of BRAF (unknown origin) at 1 uM by mobility shift microfluidics platform based assay relative to control
[14] = target: Hepatocyte growth factor receptor (Homo sapiens) (UniProt P08581); experiment: Inhibition of MET (unknown origin) at 1 uM by mobility shift microfluidics platform based assay relative to control
Sequence of Hepatocyte growth factor receptor (Homo sapiens) (P08581 whole entry): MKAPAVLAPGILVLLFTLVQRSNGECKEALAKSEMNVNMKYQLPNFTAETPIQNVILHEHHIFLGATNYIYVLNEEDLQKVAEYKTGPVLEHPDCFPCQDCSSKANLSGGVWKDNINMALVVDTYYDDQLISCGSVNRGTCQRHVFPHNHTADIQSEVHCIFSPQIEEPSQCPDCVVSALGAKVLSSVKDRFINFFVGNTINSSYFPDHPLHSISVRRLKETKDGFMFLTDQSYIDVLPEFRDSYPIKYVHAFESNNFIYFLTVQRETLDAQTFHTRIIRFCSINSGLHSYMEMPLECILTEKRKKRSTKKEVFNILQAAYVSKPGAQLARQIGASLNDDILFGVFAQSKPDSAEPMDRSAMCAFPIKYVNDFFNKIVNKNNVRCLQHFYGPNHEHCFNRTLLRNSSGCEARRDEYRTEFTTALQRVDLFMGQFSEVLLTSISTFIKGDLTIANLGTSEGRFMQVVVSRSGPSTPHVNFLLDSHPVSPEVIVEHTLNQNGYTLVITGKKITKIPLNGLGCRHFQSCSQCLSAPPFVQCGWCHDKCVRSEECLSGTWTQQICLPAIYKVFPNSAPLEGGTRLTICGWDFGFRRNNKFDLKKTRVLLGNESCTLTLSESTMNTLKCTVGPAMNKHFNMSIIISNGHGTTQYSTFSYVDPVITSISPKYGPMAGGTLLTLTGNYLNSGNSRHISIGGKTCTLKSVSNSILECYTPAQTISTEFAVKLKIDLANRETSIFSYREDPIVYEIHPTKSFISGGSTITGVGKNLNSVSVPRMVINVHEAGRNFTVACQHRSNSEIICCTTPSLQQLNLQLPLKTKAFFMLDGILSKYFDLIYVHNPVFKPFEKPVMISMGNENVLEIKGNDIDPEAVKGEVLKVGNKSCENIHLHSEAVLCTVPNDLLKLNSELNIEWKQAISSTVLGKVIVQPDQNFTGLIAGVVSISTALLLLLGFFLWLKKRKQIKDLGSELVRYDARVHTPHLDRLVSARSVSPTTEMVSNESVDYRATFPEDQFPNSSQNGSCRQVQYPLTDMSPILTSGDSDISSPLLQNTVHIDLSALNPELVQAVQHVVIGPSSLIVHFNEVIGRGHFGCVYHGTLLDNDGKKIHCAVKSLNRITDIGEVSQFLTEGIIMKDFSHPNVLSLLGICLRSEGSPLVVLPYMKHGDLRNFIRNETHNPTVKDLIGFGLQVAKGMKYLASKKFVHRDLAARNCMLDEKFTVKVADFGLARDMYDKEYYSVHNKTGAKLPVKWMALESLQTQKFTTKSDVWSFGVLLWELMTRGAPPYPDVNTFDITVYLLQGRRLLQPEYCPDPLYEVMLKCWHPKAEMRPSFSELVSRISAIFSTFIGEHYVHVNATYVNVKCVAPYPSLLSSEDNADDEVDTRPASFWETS

[15] = target: Calcium/calmodulin-dependent protein kinase type IV (Homo sapiens) (UniProt Q16566); experiment: Inhibition of CAMK4 (unknown origin) at 1 uM by mobility shift microfluidics platform based assay relative to control
Sequence of Calcium/calmodulin-dependent protein kinase type IV (Homo sapiens) (Q16566 whole entry): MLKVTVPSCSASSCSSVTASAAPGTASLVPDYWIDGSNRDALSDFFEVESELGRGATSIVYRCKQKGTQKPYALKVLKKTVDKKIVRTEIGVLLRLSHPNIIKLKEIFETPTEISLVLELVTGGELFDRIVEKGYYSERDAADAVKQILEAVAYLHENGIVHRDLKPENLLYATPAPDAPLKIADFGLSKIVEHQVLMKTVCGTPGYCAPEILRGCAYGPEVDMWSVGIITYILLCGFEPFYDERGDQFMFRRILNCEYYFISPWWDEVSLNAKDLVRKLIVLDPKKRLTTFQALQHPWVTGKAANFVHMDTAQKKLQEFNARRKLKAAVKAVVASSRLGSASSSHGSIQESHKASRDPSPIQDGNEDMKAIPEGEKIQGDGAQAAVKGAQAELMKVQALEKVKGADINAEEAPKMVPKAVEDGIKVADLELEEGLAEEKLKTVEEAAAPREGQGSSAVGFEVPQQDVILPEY

[16] = target: Rho-associated protein kinase 1 (Homo sapiens) (UniProt Q13464); experiment: Inhibition of ROCK1 (unknown origin) at 1 uM by mobility shift microfluidics platform based assay relative to control
[17] = target: cAMP-dependent protein kinase catalytic subunit beta (Homo sapiens) (UniProt P22694); experiment: Inhibition of PKACB (unknown origin) at 1 uM by mobility shift microfluidics platform based assay relative to control
[18] = test system: Caco-2; experiment: Efflux ratio in human Caco2 cells in absence of P-gp inhibitor by LC-MS/MS analysis; format: ADME, cell-based
Outline: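 Caco-2 bidirectional transport, with compound concentrations measured by LC-MS/MS. Efflux ratio was calculated as Papp(B−A)/Papp(A−B).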

[19] = target: Tyrosine-protein kinase SYK (Homo sapiens) (UniProt P43405); experiment: Inhibition of SYK (unknown origin) at 1 uM by mobility shift microfluidics platform based assay relative to control
[20] = target: Glycogen synthase kinase-3 beta (Homo sapiens) (UniProt P49841); experiment: Inhibition of GSK-3-beta (unknown origin) at 1 uM by mobility shift microfluidics platform based assay relative to control
Sequence of Glycogen synthase kinase-3 beta (Homo sapiens) (P49841 whole entry, looked up): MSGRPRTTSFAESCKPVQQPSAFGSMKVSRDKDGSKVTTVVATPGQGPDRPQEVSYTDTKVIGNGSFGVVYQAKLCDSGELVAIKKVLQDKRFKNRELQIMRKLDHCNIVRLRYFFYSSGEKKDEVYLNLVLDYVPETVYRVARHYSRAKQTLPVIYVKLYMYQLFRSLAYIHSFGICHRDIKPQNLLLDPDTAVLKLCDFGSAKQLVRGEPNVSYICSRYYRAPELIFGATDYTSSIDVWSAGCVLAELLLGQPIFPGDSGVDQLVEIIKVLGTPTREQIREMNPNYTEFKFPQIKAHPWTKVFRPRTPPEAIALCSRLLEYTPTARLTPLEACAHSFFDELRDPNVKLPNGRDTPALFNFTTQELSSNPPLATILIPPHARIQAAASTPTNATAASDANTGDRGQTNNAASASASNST

[21] = target: Serine/threonine-protein kinase 10 (Homo sapiens) (UniProt O94804); experiment: Inhibition of LOK (unknown origin) at 1 uM by mobility shift microfluidics platform based assay relative to control
[22] = target: Serine/threonine-protein kinase B-raf (Homo sapiens, UniProt P15056, V600E); experiment: Inhibition of BRAF V600E mutant (unknown origin) after 20 mins by immunoblotting assay
[23] = target: Calcium/calmodulin-dependent protein kinase type II subunit alpha (Homo sapiens) (UniProt Q9UQM7); experiment: Inhibition of CAMK2A (unknown origin) at 1 uM by mobility shift microfluidics platform based assay relative to control
[24] = target: Discoidin domain-containing receptor 2 (Homo sapiens) (UniProt Q16832); experiment: Inhibition of DDR2 (unknown origin) at 1 uM by mobility shift microfluidics platform based assay relative to control
[25] = target: Serine/threonine-protein kinase D2 (Homo sapiens) (UniProt Q9BZL6); experiment: Inhibition of PRKD2 (unknown origin) at 1 uM by mobility shift microfluidics platform based assay relative to control
[26] = target: Tyrosine-protein kinase Fgr (Homo sapiens) (UniProt P09769); experiment: Inhibition of FGR (unknown origin) at 1 uM by mobility shift microfluidics platform based assay relative to control
[27] = target: RAF proto-oncogene serine/threonine-protein kinase (Homo sapiens) (UniProt P04049); experiment: Inhibition of CRAF (unknown origin) at 1 uM by mobility shift microfluidics platform based assay relative to control
[28] = target: Tyrosine-protein kinase CSK (Homo sapiens) (UniProt P41240); experiment: Inhibition of CSK (unknown origin) at 1 uM by mobility shift microfluidics platform based assay relative to control
Sequence of Tyrosine-protein kinase CSK (Homo sapiens) (P41240 2-450 limits assumed): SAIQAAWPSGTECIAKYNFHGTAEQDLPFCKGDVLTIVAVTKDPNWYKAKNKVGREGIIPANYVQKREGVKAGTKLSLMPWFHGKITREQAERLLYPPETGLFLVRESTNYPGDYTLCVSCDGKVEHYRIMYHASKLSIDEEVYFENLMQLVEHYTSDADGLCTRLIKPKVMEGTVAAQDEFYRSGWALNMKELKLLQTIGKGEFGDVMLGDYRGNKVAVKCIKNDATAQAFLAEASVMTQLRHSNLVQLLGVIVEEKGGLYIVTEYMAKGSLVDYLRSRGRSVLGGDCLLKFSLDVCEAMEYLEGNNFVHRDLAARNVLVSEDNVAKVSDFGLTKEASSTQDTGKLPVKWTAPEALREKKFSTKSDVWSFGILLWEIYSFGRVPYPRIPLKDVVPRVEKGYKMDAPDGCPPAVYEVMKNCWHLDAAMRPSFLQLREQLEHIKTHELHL

[29] = target: Serine/threonine-protein kinase Nek7 (Homo sapiens) (UniProt Q8TDX7); experiment: Inhibition of NEK7 (unknown origin) at 1 uM by mobility shift microfluidics platform based assay relative to control
Sequence of Serine/threonine-protein kinase Nek7 (Homo sapiens) (Q8TDX7 whole entry, looked up): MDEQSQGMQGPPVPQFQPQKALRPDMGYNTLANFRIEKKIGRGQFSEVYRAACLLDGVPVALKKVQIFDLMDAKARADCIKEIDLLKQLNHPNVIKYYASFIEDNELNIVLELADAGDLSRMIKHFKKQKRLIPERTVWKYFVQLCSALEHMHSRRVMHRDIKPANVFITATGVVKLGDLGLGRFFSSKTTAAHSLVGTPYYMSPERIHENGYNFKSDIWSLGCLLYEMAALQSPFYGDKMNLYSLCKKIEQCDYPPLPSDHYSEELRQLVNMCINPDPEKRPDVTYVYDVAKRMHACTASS

[30] = target: Serine/threonine-protein kinase Sgk2 (Homo sapiens) (UniProt Q9HBY8); experiment: Inhibition of SGK2 (unknown origin) at 1 uM by mobility shift microfluidics platform based assay relative to control
[31] = target: Ribosomal protein S6 kinase alpha-2 (Homo sapiens) (UniProt Q15349); experiment: Inhibition of RSK3 (unknown origin) at 1 uM by mobility shift microfluidics platform based assay relative to control
[32] = target: Mitogen-activated protein kinase kinase kinase kinase 5 (Homo sapiens) (UniProt Q9Y4K4); experiment: Inhibition of MAP4K5 (unknown origin) at 1 uM by mobility shift microfluidics platform based assay relative to control
[33] = target: Tyrosine-protein kinase TXK (Homo sapiens) (UniProt P42681); experiment: Inhibition of TXK (unknown origin) at 1 uM by mobility shift microfluidics platform based assay relative to control

Sequence of G protein-coupled receptor kinase 6 (Homo sapiens) (P43250 whole entry, looked up): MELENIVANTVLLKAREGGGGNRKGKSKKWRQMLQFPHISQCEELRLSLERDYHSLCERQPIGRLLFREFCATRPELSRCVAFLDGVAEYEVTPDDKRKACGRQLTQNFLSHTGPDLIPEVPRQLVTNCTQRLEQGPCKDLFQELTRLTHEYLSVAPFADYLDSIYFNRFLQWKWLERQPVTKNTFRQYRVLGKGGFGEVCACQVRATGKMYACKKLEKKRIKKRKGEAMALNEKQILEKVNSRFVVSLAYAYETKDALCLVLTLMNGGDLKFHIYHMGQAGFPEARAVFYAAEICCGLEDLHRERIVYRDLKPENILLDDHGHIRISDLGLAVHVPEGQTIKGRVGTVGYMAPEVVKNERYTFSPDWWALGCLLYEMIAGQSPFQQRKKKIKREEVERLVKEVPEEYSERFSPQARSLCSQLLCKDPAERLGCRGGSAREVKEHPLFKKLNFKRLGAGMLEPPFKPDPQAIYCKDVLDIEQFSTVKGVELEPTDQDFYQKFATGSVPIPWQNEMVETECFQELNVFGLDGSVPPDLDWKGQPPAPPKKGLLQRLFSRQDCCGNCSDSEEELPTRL

inhibition [1] [%]	inhibition [2] [%]	inhibition [3] [%]	inhibition [4] [%]	inhibition [5] [%]	inhibition [6] [%]	inhibition [7] [%]	inhibition [8] [%]	inhibition [9] [%]	inhibition [10] [%]	inhibition [11] [%]	inhibition [13] [%]	inhibition [14] [%]	inhibition [15] [%]	inhibition [16] [%]	inhibition [17] [%]	Ratio [18]	inhibition [19] [%]	inhibition [20] [%]	SMILES	inhibition [12] [%]	further results
-9	2	-1	101	99	0	2	99	3	1	59	101	8	11	5	2	1.2	-4	19	CC(C)n1nc(C#Cc2cccc(NC(=O)c3cccc(C(F)(F)F)c3)c2)c2c(N)ncnc21	-2	inhibition [21]: 97%; IC50 [22]: 4 nM; inhibition [23]: 3%; inhibition [24]: 93%; inhibition [25]: 1%; inhibition [26]: 99%; inhibition [27]: 118%; inhibition [28]: 93%; inhibition [29]: 1%; inhibition [30]: 0%; inhibition [31]: 10%; inhibition [32]: 66%; inhibition [33]: 94%
3	2	1	88	87	1	5	89	1	1	14	92	-1	6	1	3	3.2	6	3	CC(C)n1nc(C#Cc2cccc3cc(-c4cccc(C(F)(F)F)c4)ncc23)c2c(N)ncnc21	-2	inhibition [21]: 59%; IC50 [22]: 65 nM; inhibition [23]: 6%; inhibition [24]: 96%; inhibition [25]: 2%; inhibition [26]: 71%; inhibition [27]: 101%; inhibition [28]: 31%; inhibition [29]: -2%; inhibition [30]: -2%; inhibition [31]: 2%; inhibition [32]: 33%; inhibition [33]: 5%
